# Laboratory results published in ChEMBL document CHEMBL4364301 (Eur J Med Chem, 2019).
# What was measured:
# Format in all cases: functional
# [1] = tested on: DU-145; assay: Antiproliferative activity against human DU145 cells assessed as reduction in cell growth incubated for 96 hrs by propidium iodide based 2D monolayer assay; details: DU-145, 96 h
# Procedure, shortened: (§1)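 After 24 h recovery, compound in medium or medium alone (control wells) was added at 10 half-log concentrations from 0.0032 to 100 µM, in triplicate, with at most 0.3% DMSO. After 96 h, wells were PBS-washed, stained with 7 µg/ml PI and 0.1% Triton X-100, and fluorescence read at 530/620 nm. IC50 came from a 4-parameter fit, geometric mean.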
# [2] = tested on: DU-145; assay: Antiproliferative activity against human DU145 cells assessed as T/C value at 3.2 x 10^-2 uM incubated for 96 hrs by propidium iodide based 2D monolayer assay; procedure, shortened: as §1
# [3] = tested on: VCaP; assay: Antiproliferative activity against human VCaP cells assessed as T/C value at 1 uM incubated for 96 hrs by propidium iodide based 2D monolayer assay
# Procedure, shortened: as §1, with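 “Cells were kept in RPMI 1640 with 25 mM HEPES, 10% FCS and gentamicin at 37 °C under 5% CO2, and plated at 4,000-20,000 cells/well. After 24” for “After 24”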
# [4] = tested on: CWR22R; assay: Antiproliferative activity against human 22Rv1 cells assessed as T/C value at 3.2 x 10^-1 uM incubated for 96 hrs by propidium iodide based 2D monolayer assay
# Procedure, shortened: as §1, with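 “Cells were kept in RPMI 1640 with 25 mM HEPES, 10% FCS and gentamicin at 37 °C under 5% CO2, and plated at 4,000-20,000 cells/well. After 24” for “After 24”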
# [5] = tested on: LNCaP; assay: Antiproliferative activity against human LNCAP cells assessed as T/C value at 3.2 x 10^-2 uM incubated for 96 hrs by propidium iodide based 2D monolayer assay
# Procedure, shortened: as §1, with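 “Cells were kept in RPMI 1640 with 25 mM HEPES, 10% FCS and gentamicin at 37 °C under 5% CO2, and plated at 4,000-20,000 cells/well. After 24” for “After 24”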
# [6] = tested on: DU-145; assay: Antiproliferative activity against human DU145 cells assessed as T/C value at 1 x 10^-2 uM incubated for 96 hrs by propidium iodide based 2D monolayer assay; procedure, shortened: as §1
# [7] = tested on: CWR22R; assay: Antiproliferative activity against human 22Rv1 cells assessed as T/C value at 3.2 x 10^1 uM incubated for 96 hrs by propidium iodide based 2D monolayer assay
# Procedure, shortened: as §1, with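 “Cells were kept in RPMI 1640 with 25 mM HEPES, 10% FCS and gentamicin at 37 °C under 5% CO2, and plated at 4,000-20,000 cells/well. After 24” for “After 24”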
# [8] = tested on: CWR22R; assay: Antiproliferative activity against human 22Rv1 cells assessed as T/C value at 1 x 10^1 uM incubated for 96 hrs by propidium iodide based 2D monolayer assay
# Procedure, shortened: as §1, with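 “Cells were kept in RPMI 1640 with 25 mM HEPES, 10% FCS and gentamicin at 37 °C under 5% CO2, and plated at 4,000-20,000 cells/well. After 24” for “After 24”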
# [9] = tested on: DU-145; assay: Antiproliferative activity against human DU145 cells assessed as T/C value at 1 x 10^2 uM incubated for 96 hrs by propidium iodide based 2D monolayer assay
# Procedure, shortened: as §1, with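 “Cells were kept in RPMI 1640 with 25 mM HEPES, 10% FCS and gentamicin at 37 °C under 5% CO2, and plated at 4,000-20,000 cells/well. After 24” for “After 24”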
# [10] = tested on: VCaP; assay: Antiproliferative activity against human VCaP cells assessed as T/C value at 1 x 10^-2 uM incubated for 96 hrs by propidium iodide based 2D monolayer assay
# Procedure, shortened: as §1, with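 “Cells were kept in RPMI 1640 with 25 mM HEPES, 10% FCS and gentamicin at 37 °C under 5% CO2, and plated at 4,000-20,000 cells/well. After 24” for “After 24”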
# [11] = tested on: VCaP; assay: Antiproliferative activity against human VCaP cells assessed as T/C value at 1 x 10^1 uM incubated for 96 hrs by propidium iodide based 2D monolayer assay
# Procedure, shortened: as §1, with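 “Cells were kept in RPMI 1640 with 25 mM HEPES, 10% FCS and gentamicin at 37 °C under 5% CO2, and plated at 4,000-20,000 cells/well. After 24” for “After 24”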
# [12] = tested on: LNCaP; assay: Antiproliferative activity against human LNCAP cells assessed as T/C value at 1 x 10^-2 uM incubated for 96 hrs by propidium iodide based 2D monolayer assay
# Procedure, shortened: as §1, with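 “Cells were kept in RPMI 1640 with 25 mM HEPES, 10% FCS and gentamicin at 37 °C under 5% CO2, and plated at 4,000-20,000 cells/well. After 24” for “After 24”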
# [13] = tested on: CWR22R; assay: Antiproliferative activity against human 22Rv1 cells assessed as T/C value at 1 x 10^2 uM incubated for 96 hrs by propidium iodide based 2D monolayer assay
# Procedure, shortened: as §1, with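 “Cells were kept in RPMI 1640 with 25 mM HEPES, 10% FCS and gentamicin at 37 °C under 5% CO2, and plated at 4,000-20,000 cells/well. After 24” for “After 24”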
# [14] = tested on: LNCaP; assay: Antiproliferative activity against human LNCAP cells assessed as T/C value at 3.2 x 10^-1 uM incubated for 96 hrs by propidium iodide based 2D monolayer assay
# Procedure, shortened: as §1, with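 “Cells were kept in RPMI 1640 with 25 mM HEPES, 10% FCS and gentamicin at 37 °C under 5% CO2, and plated at 4,000-20,000 cells/well. After 24” for “After 24”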
# [15] = tested on: CWR22R; assay: Antiproliferative activity against human 22Rv1 cells assessed as T/C value at 1 uM incubated for 96 hrs by propidium iodide based 2D monolayer assay
# Procedure, shortened: as §1, with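 “Cells were kept in RPMI 1640 with 25 mM HEPES, 10% FCS and gentamicin at 37 °C under 5% CO2, and plated at 4,000-20,000 cells/well. After 24” for “After 24”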
# [16] = tested on: LNCaP; assay: Antiproliferative activity against human LNCAP cells assessed as T/C value at 1 uM incubated for 96 hrs by propidium iodide based 2D monolayer assay
# Procedure, shortened: as §1, with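 “Cells were kept in RPMI 1640 with 25 mM HEPES, 10% FCS and gentamicin at 37 °C under 5% CO2, and plated at 4,000-20,000 cells/well. After 24” for “After 24”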
# [17] = tested on: CWR22R; assay: Antiproliferative activity against human 22Rv1 cells assessed as T/C value at 3.2 x 10^-2 uM incubated for 96 hrs by propidium iodide based 2D monolayer assay
# Procedure, shortened: as §1, with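 “Cells were kept in RPMI 1640 with 25 mM HEPES, 10% FCS and gentamicin at 37 °C under 5% CO2, and plated at 4,000-20,000 cells/well. After 24” for “After 24”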
# [18] = tested on: DU-145; assay: Antiproliferative activity against human DU145 cells assessed as T/C value at 1 uM incubated for 96 hrs by propidium iodide based 2D monolayer assay; procedure, shortened: as §1
# [19] = tested on: LNCaP; assay: Antiproliferative activity against human LNCAP cells assessed as T/C value at 1 x 10^1 uM incubated for 96 hrs by propidium iodide based 2D monolayer assay
# Procedure, shortened: as §1, with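 “Cells were kept in RPMI 1640 with 25 mM HEPES, 10% FCS and gentamicin at 37 °C under 5% CO2, and plated at 4,000-20,000 cells/well. After 24” for “After 24”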
# [20] = tested on: CWR22R; assay: Antiproliferative activity against human 22Rv1 cells assessed as T/C value at 3.2 uM incubated for 96 hrs by propidium iodide based 2D monolayer assay
# Procedure, shortened: as §1, with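 “Cells were kept in RPMI 1640 with 25 mM HEPES, 10% FCS and gentamicin at 37 °C under 5% CO2, and plated at 4,000-20,000 cells/well. After 24” for “After 24”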
# [21] = tested on: CWR22R; assay: Antiproliferative activity against human 22Rv1 cells assessed as reduction in cell growth incubated for 96 hrs by propidium iodide based 2D monolayer assay; details: 22Rv1, 96 h; procedure, shortened: as §1
# [22] = tested on: DU-145; assay: Antiproliferative activity against human DU145 cells assessed as T/C value at 3.2 x 10^-3 uM incubated for 96 hrs by propidium iodide based 2D monolayer assay; procedure, shortened: as §1
# [23] = tested on: DU-145; assay: Antiproliferative activity against human DU145 cells assessed as T/C value at 3.2 x 10^1 uM incubated for 96 hrs by propidium iodide based 2D monolayer assay
# Procedure, shortened: as §1, with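 “Cells were kept in RPMI 1640 with 25 mM HEPES, 10% FCS and gentamicin at 37 °C under 5% CO2, and plated at 4,000-20,000 cells/well. After 24” for “After 24”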
# [24] = tested on: VCaP; assay: Antiproliferative activity against human VCaP cells assessed as T/C value at 3.2 uM incubated for 96 hrs by propidium iodide based 2D monolayer assay
# Procedure, shortened: as §1, with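 “Cells were kept in RPMI 1640 with 25 mM HEPES, 10% FCS and gentamicin at 37 °C under 5% CO2, and plated at 4,000-20,000 cells/well. After 24” for “After 24”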
# [25] = tested on: VCaP; assay: Antiproliferative activity against human VCaP cells assessed as T/C value at 1 x 10^-1 uM incubated for 96 hrs by propidium iodide based 2D monolayer assay
# Procedure, shortened: as §1, with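 “Cells were kept in RPMI 1640 with 25 mM HEPES, 10% FCS and gentamicin at 37 °C under 5% CO2, and plated at 4,000-20,000 cells/well. After 24” for “After 24”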
# [26] = tested on: VCaP; assay: Antiproliferative activity against human VCaP cells assessed as T/C value at 3.2 x 10^-1 uM incubated for 96 hrs by propidium iodide based 2D monolayer assay
# Procedure, shortened: (§2)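 VCaP cells in RPMI 1640 with 10% FCS at 37 °C, 5% CO2, seeded 4,000–20,000 cells/well and left 24 h before dosing. Compounds from DMSO stocks were diluted in half-log steps in medium, 10 concentrations 0.0032–100 μM, triplicate wells, max 0.3% DMSO. After 96 h, cells were washed, stained with 7 μg/ml propidium iodide plus 0.1% Triton X-100 for 1–2 h at room temperature, and fluorescence read at ex 530/em 620 nm.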
# [27] = tested on: LNCaP; assay: Antiproliferative activity against human LNCAP cells assessed as T/C value at 3.2 uM incubated for 96 hrs by propidium iodide based 2D monolayer assay
# Procedure, shortened: as §1, with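 “Cells were kept in RPMI 1640 with 25 mM HEPES, 10% FCS and gentamicin at 37 °C under 5% CO2, and plated at 4,000-20,000 cells/well. After 24” for “After 24”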
# [28] = tested on: VCaP; assay: Antiproliferative activity against human VCaP cells assessed as reduction in cell growth incubated for 96 hrs by propidium iodide based 2D monolayer assay; procedure, shortened: as §2
# [29] = tested on: VCaP; assay: Antiproliferative activity against human VCaP cells assessed as T/C value at 3.2 x 10^-3 uM incubated for 96 hrs by propidium iodide based 2D monolayer assay; procedure, shortened: as §2
# [30] = tested on: LNCaP; assay: Antiproliferative activity against human LNCAP cells assessed as T/C value at 3.2 x 10^-3 uM incubated for 96 hrs by propidium iodide based 2D monolayer assay
# Procedure, shortened: as §1, with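 “Cells were kept in RPMI 1640 with 25 mM HEPES, 10% FCS and gentamicin at 37 °C under 5% CO2, and plated at 4,000-20,000 cells/well. After 24” for “After 24”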
# [31] = tested on: CWR22R; assay: Antiproliferative activity against human 22Rv1 cells assessed as T/C value at 1 x 10^-2 uM incubated for 96 hrs by propidium iodide based 2D monolayer assay
# Procedure, shortened: as §1, with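 “Cells were kept in RPMI 1640 with 25 mM HEPES, 10% FCS and gentamicin at 37 °C under 5% CO2, and plated at 4,000-20,000 cells/well. After 24” for “After 24”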
# [32] = tested on: LNCaP; assay: Antiproliferative activity against human LNCAP cells assessed as T/C value at 1 x 10^2 uM incubated for 96 hrs by propidium iodide based 2D monolayer assay
# Procedure, shortened: as §1, with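 “Cells were kept in RPMI 1640 with 25 mM HEPES, 10% FCS and gentamicin at 37 °C under 5% CO2, and plated at 4,000-20,000 cells/well. After 24” for “After 24”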
compound,measurement,setting,value
CC1(C)C(=O)N(c2cccc(S(F)(F)(F)(F)F)c2)C(=S)N1c1cccc(C(F)(F)F)c1,IC50,[1],100 µM
same,IC70,[1],> 100 µM
same,T/C,[2],96%
same,T/C,[3],84%
same,T/C,[4],98%
same,T/C,[5],73%
same,T/C,[6],94%
same,T/C,[7],58%
same,T/C,[8],69%
same,T/C,[9],76%
same,T/C,[10],82%
same,T/C,[11],74%
same,T/C,[12],94%
same,T/C,[13],55%
same,T/C,[14],80%
same,T/C,[15],85%
same,T/C,[16],74%
same,T/C,[17],96%
same,T/C,[18],108%
same,T/C,[19],23%
same,T/C,[20],79%
same,IC50,[21],100 µM
same,IC70,[21],> 100 µM
same,T/C,[22],101%
same,T/C,[23],85%
same,T/C,[24],71%
same,T/C,[25],80%
same,T/C,[26],87%
same,T/C,[27],63%
same,IC50,[28],100 µM
same,IC70,[28],> 100 µM
same,T/C,[29],104%
same,T/C,[30],92%
same,T/C,[31],96%
same,T/C,[32],22%
